# Assay results of several laboratories.
# pEC50, pIC50, pKi: −log10 of the molar value.
# PTGES: Prostaglandin E synthase (PTGES, Homo sapiens, UniProt O14684)
# CHRM2: Muscarinic acetylcholine receptor M2 (CHRM2, Homo sapiens, UniProt P08172)
SMILES,target,assay,quantity,value
CCCCCc1cc(O)c2c(c1)OC(C)(C)[C@@H]1CCC(C)=C[C@@H]21,PTGES,"enzyme activity, inhibitor",pIC50,< 5.00
CCCCCCCCCCCCNCCCc1ccc([N+](=O)[O-])cc1,CHRM2,"ligand displacement, radioligand",pKi,5.25
CC(C)C[C@H](NC(=O)[C@H](Cc1ccccc1)NC(=O)[C@H](Cc1ccc(O)cc1)NC(=O)CNC(=O)[C@H](CCCCN)NC(=O)[C@H](CO)NC(=O)[C@H](CCC(N)=O)NC(=O)CNC(=O)[C@@H](NC(=O)[C@H](CO)NC(=O)[C@@H]1CCCN1C(=O)[C@H](CO)NC(=O)[C@H](CCC(N)=O)NC(=O)[C@H](Cc1ccc(O)cc1)NC(=O)[C@H](CCC(=O)O)NC(=O)[C@H](C)NC(=O)[C@H](CCCCN)NC(=O)[C@@H](N)Cc1ccccc1)C(C)C)C(=O)N[C@@H](Cc1ccccc1)C(=O)N[C@@H](CCCNC(=N)N)C(=O)N1CCC[C@H]1C(=O)N[C@@H](CCCNC(=N)N)C(=O)N[C@@H](CC(N)=O)C(N)=O,"Neuromedin-U receptor 1 (Mus musculus, UniProt O55040)","β-arrestin recruitment, agonist",pEC50,9.30
CCCCCCCNCCCc1ccc([N+](=O)[O-])cc1,CHRM2,"ligand displacement, radioligand",pKi,5.49
CC(C)C[C@H](NC(=O)CNC(=O)[C@H](C)NC(=O)c1ccc(S[C@@H]2O[C@H](CO)[C@H](O)[C@H](O)[C@H]2O)cc1)C(=O)N[C@@H](C)C(=O)N[C@H]1CCN(c2cc3c(cc2F)c(=O)c(C(=O)O)cn3C2CC2)C1,"PA-I galactophilic lectin (lecA, Pseudomonas aeruginosa, UniProt Q05097)","ligand displacement, FP",pKi,4.92
CC(C)[N+](C)(CCC(C(N)=O)(c1ccccc1)c1ccccc1)C(C)C,CHRM2,"ligand displacement, radioligand",pIC50,8.15
CCCCCc1cc(O)c2c(c1)OC(C)(C)c1ccc(C)cc1-2,PTGES,"enzyme activity, inhibitor",pIC50,< 5.00
CC(C)(C)[C@H](NC(=O)C(F)(F)F)C(=O)N1C[C@H]2[C@@H]([C@H]1C(=O)N[C@H](C#N)C[C@@H]1CCNC1=O)C2(C)C,"Organic anion transporter 3 (SLC22A8, Homo sapiens, UniProt Q8TCC7)","transporter uptake, inhibitor",pKi,3.28
